Test results from ChEMBL document CHEMBL4350995, “Synthesis and antiproliferative activity of culicinin D analogues containing simplified AHMOD-based residues” (Eur J Med Chem, 2019).
Numbered stars: 1 amine (or outer) side, 2 acyl side, 3 side chain; on linkers, the order of the positions; unused ones are H or OH. Square brackets hold non-standard residues; d marks the D form. Peptide text beside a SMILES is read from it. * marks the point of attachment. X3 = CCC(=O)C[C@@H](O)C[C@@H](C)C[C@H](N[*:1])C(=O)[*:2]; X8 = CCC(=O)C[C@H](O)C[C@@H](C)C[C@H](N[*:1])C(=O)[*:2]; X2 = CCCC[C@@H](O)C[C@@H](C)C[C@H](N[*:1])C(=O)[*:2]; X6 = CCCC[C@H](O)C[C@@H](C)C[C@H](N[*:1])C(=O)[*:2]; X4 = CCCCCCCC[C@@H](C)C[C@H](N[*:1])C(=O)[*:2]; Nva(5-pentanoyl) = CCCCC(=O)CCC[C@H](N)C(=O)O; X1 = CCCCCC[C@@H](C)C[C@H](N[*:1])C(=O)[*:2]; NH((S)CH(Me)CH2NHC2H4OH) = C[C@@H](CNCCO)N*; X9 = CCC(=O)CC(O)CCC[C@H](N[*:1])C(=O)[*:2]; X5 = CCCCCCC(=O)CCC[C@H](N[*:1])C(=O)[*:2]; Gly(decyl) = CCCCCCCCCC[C@H](N)C(=O)O; X7 = O=C([C@H](CCCCO)N[*:1])[*:2]; Aoc(2) = CCCCCC[C@H](N)C(=O)O; hSer = N[C@@H](CCO)C(=O)O; Aib = CC(C)(N)C(=O)O; Butyryl = CCCC(=O)*; βAla = NCCC(=O)O

Experiments:
Format in all cases: functional, cell-based
T47D = assay: Antiproliferative activity against human T47D cells incubated for 5 days by SRB assay; conditions: 120 h
Method in brief: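 Cells were grown in RPMI + 10% FCS (37 °C, 5% CO2, STR-authenticated, <3 months passage) and seeded at 1500 cells/well. After overnight attachment they received 3-fold serial dilutions (30 mM DMSO stock) in duplicate for 5 days. Total cells were measured by sulphorhodamine B staining. IC50 was interpolated from a 4-parameter logistic fit against same-plate untreated controls. Values are mean ± SEM, n = 2–3.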

NCI-H460 = assay: Antiproliferative activity against human NCI-H460 cells incubated for 5 days by SRB assay; conditions: NCI-H460, 120 h
Method in brief: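 Cultured in alpha MEM + 5% FCS, 37 °C, 5% CO2; STR-authenticated, <3 months passage. Seeded at 300 cells/well and attached overnight, then given duplicate 3-fold serial dilutions of peptide (30 mM DMSO stock) for 5 days. Read-out was sulphorhodamine B staining. IC50 was interpolated from a 4-parameter logistic fit versus peptide-free controls. Values are mean ± SEM of 2–3 independent experiments.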

SK-BR-3 = assay: Antiproliferative activity against human SKBR3 cells incubated for 5 days by SRB assay; conditions: SK-BR-3, 120 h
Method in brief: (§1)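 STR-authenticated cells, <3 months passage, in DMEM + 10% FCS at 37 °C, 5% CO2, were seeded at 2000 cells/well and attached overnight. They were then exposed in duplicate to 3-fold serial dilutions from a 30 mM DMSO stock for 5 days. Staining was with sulphorhodamine B. IC50 was interpolated from 4-parameter logistic fits versus peptide-free controls on the same plate. Values are mean ± SEM, n = 2–3 independent experiments.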

MDA-MB-468 = assay: Antiproliferative activity against human MDA-MB-468 cells incubated for 5 days by SRB assay; conditions: MDA-MB-468, 120 h; method in brief: as §1

SMILES	IC50 (T47D)	IC50 (NCI-H460)	IC50 (SK-BR-3)	IC50 (MDA-MB-468)
CCCCCC[C@@H](C)C[C@H](NC(=O)C(C)(C)NC(=O)C(C)(C)NC(=O)[C@H](CCCCN)NC(=O)[C@@H]1CCCN1C(=O)CCC)C(=O)N[C@@H](CC(C)C)C(=O)NC(C)(C)C(=O)N[C@@H](CC(C)C)C(=O)NCCC(=O)N[C@@H](C)CNCCO (Butyryl-PK[Aib][Aib][X1]L[Aib]L[βAla]-{NH((S)CH(Me)CH2NHC2H4OH)})	> 1000 nM	> 1000 nM	> 1000 nM	> 1000 nM
CCCCCC[C@@H](C)C[C@H](NC(=O)C(C)(C)NC(=O)C(C)(C)NC(=O)[C@H](CC(C)C)NC(=O)[C@@H]1CCCN1C(=O)CCC)C(=O)N[C@@H](CC(C)C)C(=O)NC(C)(C)C(=O)N[C@@H](CC(C)C)C(=O)NCCC(=O)N[C@@H](C)CNCCO (Butyryl-PL[Aib][Aib][X1]L[Aib]L[βAla]-{NH((S)CH(Me)CH2NHC2H4OH)})	70 nM	130 nM	280 nM	90 nM
CCCCCC[C@@H](C)C[C@H](NC(=O)C(C)(C)NC(=O)C(C)(C)NC(=O)[C@H](CO)NC(=O)[C@@H]1CCCN1C(=O)CCC)C(=O)N[C@@H](CC(C)C)C(=O)NC(C)(C)C(=O)N[C@@H](CC(C)C)C(=O)NCCC(=O)N[C@@H](C)CNCCO (Butyryl-PS[Aib][Aib][X1]L[Aib]L[βAla]-{NH((S)CH(Me)CH2NHC2H4OH)})	66 nM	127 nM	> 500 nM	74 nM
CCCCCC[C@@H](C)C[C@H](NC(=O)C(C)(C)NC(=O)C(C)(C)NC(=O)[C@H](CCCCCC)NC(=O)[C@@H]1CCCN1C(=O)CCC)C(=O)N[C@@H](CC(C)C)C(=O)NC(C)(C)C(=O)N[C@@H](CC(C)C)C(=O)NCCC(=O)N[C@@H](C)CNCCO (Butyryl-P[Aoc(2)][Aib][Aib][X1]L[Aib]L[βAla]-{NH((S)CH(Me)CH2NHC2H4OH)})	170 nM	190 nM	240 nM	140 nM
CCCCCCCCCC[C@H](NC(=O)[C@@H]1CCCN1C(=O)CCC)C(=O)NC(C)(C)C(=O)NC(C)(C)C(=O)N[C@@H](C[C@H](C)CCCCCC)C(=O)N[C@@H](CC(C)C)C(=O)NC(C)(C)C(=O)N[C@@H](CC(C)C)C(=O)NCCC(=O)N[C@@H](C)CNCCO (Butyryl-P[Gly(decyl)][Aib][Aib][X1]L[Aib]L[βAla]-{NH((S)CH(Me)CH2NHC2H4OH)})	232 nM	382 nM	280 nM	59 nM
CCCCCC[C@@H](C)C[C@H](NC(=O)C(C)(C)NC(=O)C(C)(C)NC(=O)[C@H](C[C@H](C)C[C@H](O)CCCC)NC(=O)[C@@H]1CCCN1C(=O)CCC)C(=O)N[C@@H](CC(C)C)C(=O)NC(C)(C)C(=O)N[C@@H](CC(C)C)C(=O)NCCC(=O)N[C@@H](C)CNCCO (Butyryl-P[X2][Aib][Aib][X1]L[Aib]L[βAla]-{NH((S)CH(Me)CH2NHC2H4OH)})	197 nM	126 nM	327 nM	111 nM
CCCCCCCC[C@@H](C)C[C@H](NC(=O)[C@@H]1CCCN1C(=O)CCC)C(=O)NC(C)(C)C(=O)NC(C)(C)C(=O)N[C@@H](C[C@H](C)CCCCCC)C(=O)N[C@@H](CC(C)C)C(=O)NC(C)(C)C(=O)N[C@@H](CC(C)C)C(=O)NCCC(=O)N[C@@H](C)CNCCO (Butyryl-P[X4][Aib][Aib][X1]L[Aib]L[βAla]-{NH((S)CH(Me)CH2NHC2H4OH)})	31 nM	37 nM	236 nM	40 nM
CCCCCC[C@@H](C)C[C@H](NC(=O)C(C)(C)NC(=O)C(C)(C)NC(=O)[C@H](C[C@H](C)C[C@@H](O)CCCC)NC(=O)[C@@H]1CCCN1C(=O)CCC)C(=O)N[C@@H](CC(C)C)C(=O)NC(C)(C)C(=O)N[C@@H](CC(C)C)C(=O)NCCC(=O)N[C@@H](C)CNCCO (Butyryl-P[X6][Aib][Aib][X1]L[Aib]L[βAla]-{NH((S)CH(Me)CH2NHC2H4OH)})	264 nM	234 nM	> 500 nM	297 nM
CCCCCC[C@@H](C)C[C@H](NC(=O)C(C)(C)NC(=O)C(C)(C)NC(=O)[C@H](CCCC(O)CC(=O)CC)NC(=O)[C@@H]1CCCN1C(=O)CCC)C(=O)N[C@@H](CC(C)C)C(=O)NC(C)(C)C(=O)N[C@@H](CC(C)C)C(=O)NCCC(=O)N[C@@H](C)CNCCO (stereo partly drawn) (Butyryl-P[X9][Aib][Aib][X1]L[Aib]L[βAla]-{NH((S)CH(Me)CH2NHC2H4OH)})	80 nM	190 nM	500 nM	70 nM

Stronger by IC50 (T47D), values ahead:

IC50 (T47D)	IC50 (NCI-H460)	IC50 (SK-BR-3)	IC50 (MDA-MB-468)	SMILES
10 nM	10 nM	30 nM	10 nM	CCCCCC[C@@H](C)C[C@H](NC(=O)C(C)(C)NC(=O)C(C)(C)NC(=O)[C@H](CCCC(=O)CCCC)NC(=O)[C@@H]1CCCN1C(=O)CCC)C(=O)N[C@@H](CC(C)C)C(=O)NC(C)(C)C(=O)N[C@@H](CC(C)C)C(=O)NCCC(=O)N[C@@H](C)CNCCO (Butyryl-P[Nva(5-pentanoyl)][Aib][Aib][X1]L[Aib]L[βAla]-{NH((S)CH(Me)CH2NHC2H4OH)})
7 nM	8 nM	35 nM	11 nM	CCCCCC[C@@H](C)C[C@H](NC(=O)C(C)(C)NC(=O)C(C)(C)NC(=O)[C@H](C[C@H](C)C[C@H](O)CC(=O)CC)NC(=O)[C@@H]1CCCN1C(=O)CCC)C(=O)N[C@@H](CC(C)C)C(=O)NC(C)(C)C(=O)N[C@@H](CC(C)C)C(=O)NCCC(=O)N[C@@H](C)CNCCO (Butyryl-P[X3][Aib][Aib][X1]L[Aib]L[βAla]-{NH((S)CH(Me)CH2NHC2H4OH)})
6 nM	5 nM	18 nM	8 nM	CCCCCCC(=O)CCC[C@H](NC(=O)[C@@H]1CCCN1C(=O)CCC)C(=O)NC(C)(C)C(=O)NC(C)(C)C(=O)N[C@@H](C[C@H](C)CCCCCC)C(=O)N[C@@H](CC(C)C)C(=O)NC(C)(C)C(=O)N[C@@H](CC(C)C)C(=O)NCCC(=O)N[C@@H](C)CNCCO (Butyryl-P[X5][Aib][Aib][X1]L[Aib]L[βAla]-{NH((S)CH(Me)CH2NHC2H4OH)})
14 nM	28 nM	59 nM	25 nM	CCCCCC[C@@H](C)C[C@H](NC(=O)C(C)(C)NC(=O)C(C)(C)NC(=O)[C@H](CCCCO)NC(=O)[C@@H]1CCCN1C(=O)CCC)C(=O)N[C@@H](CC(C)C)C(=O)NC(C)(C)C(=O)N[C@@H](CC(C)C)C(=O)NCCC(=O)N[C@@H](C)CNCCO (Butyryl-P[X7][Aib][Aib][X1]L[Aib]L[βAla]-{NH((S)CH(Me)CH2NHC2H4OH)})
5 nM	5 nM	32 nM	8 nM	CCCCCC[C@@H](C)C[C@H](NC(=O)C(C)(C)NC(=O)C(C)(C)NC(=O)[C@H](C[C@H](C)C[C@@H](O)CC(=O)CC)NC(=O)[C@@H]1CCCN1C(=O)CCC)C(=O)N[C@@H](CC(C)C)C(=O)NC(C)(C)C(=O)N[C@@H](CC(C)C)C(=O)NCCC(=O)N[C@@H](C)CNCCO (Butyryl-P[X8][Aib][Aib][X1]L[Aib]L[βAla]-{NH((S)CH(Me)CH2NHC2H4OH)})
20 nM	30 nM	108 nM	30 nM	CCCCCC[C@@H](C)C[C@H](NC(=O)C(C)(C)NC(=O)C(C)(C)NC(=O)[C@H](CCO)NC(=O)[C@@H]1CCCN1C(=O)CCC)C(=O)N[C@@H](CC(C)C)C(=O)NC(C)(C)C(=O)N[C@@H](CC(C)C)C(=O)NCCC(=O)N[C@@H](C)CNCCO (Butyryl-P[hSer][Aib][Aib][X1]L[Aib]L[βAla]-{NH((S)CH(Me)CH2NHC2H4OH)})
8 nM	8 nM	100 nM	20 nM	CCCCCC[C@@H](C)C[C@H](NC(=O)C(C)(C)NC(=O)C(C)(C)NC(=O)[C@H](CCCC(O)CCCC)NC(=O)[C@@H]1CCCN1C(=O)CCC)C(=O)N[C@@H](CC(C)C)C(=O)NC(C)(C)C(=O)N[C@@H](CC(C)C)C(=O)NCCC(=O)N[C@@H](C)CNCCO (mixture of isomers)
